Source: ChEMBL document CHEMBL4330080, “Hydroxyazole scaffold-based Plasmodium falciparum dihydroorotate dehydrogenase inhibitors: Synthesis, biological evaluation and X-ray structural studies” (Eur J Med Chem, 2019)

Key:
[1] = target: T1, Dihydroorotate dehydrogenase (Plasmodium falciparum, UniProt Q54A96); test: Inhibition of Plasmodium falciparum recombinant N-terminal His6-tagged DHODH (159-569 residues) expressed in Escherichia coli BL21(DE3) using DHO as substrate measured every min for 5 mins by DCPI dye-based photometric analysis
T1 sequence (Q54A96 whole entry): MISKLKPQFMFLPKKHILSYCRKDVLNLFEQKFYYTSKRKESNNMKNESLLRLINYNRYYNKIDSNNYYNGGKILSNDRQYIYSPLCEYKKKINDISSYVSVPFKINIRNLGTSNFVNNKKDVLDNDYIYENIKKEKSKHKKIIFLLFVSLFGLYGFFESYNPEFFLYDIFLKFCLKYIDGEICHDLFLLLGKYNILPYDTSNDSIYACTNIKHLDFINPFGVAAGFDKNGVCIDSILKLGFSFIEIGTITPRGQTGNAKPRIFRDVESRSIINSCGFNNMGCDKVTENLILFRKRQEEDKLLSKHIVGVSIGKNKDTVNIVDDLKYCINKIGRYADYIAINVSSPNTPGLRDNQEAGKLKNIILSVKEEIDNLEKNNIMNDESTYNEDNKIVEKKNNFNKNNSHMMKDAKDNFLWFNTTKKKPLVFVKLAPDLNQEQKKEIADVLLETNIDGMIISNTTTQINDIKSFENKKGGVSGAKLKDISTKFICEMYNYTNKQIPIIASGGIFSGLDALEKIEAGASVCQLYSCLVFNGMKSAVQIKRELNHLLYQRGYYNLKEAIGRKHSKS
Procedure, shortened: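 N-terminally truncated recombinant enzyme, His-tag IMAC then size exclusion purified, in 50 mM Tris/HCl pH 7.8, 150 mM KCl, 0.1% Triton X-100 with 60 μM DCIP and 20 μM decylubiquinone. Started with 200 μM DHO; initial rate from DCIP absorbance at 600 nm over the first 5 min. IC50 is mean ± SE of three experiments.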

[2] = Dissociation constant, pKa of the compound by potentiometric analysis; format: physicochemical
[3] = target: Dihydroorotate dehydrogenase (quinone), mitochondrial (Homo sapiens, UniProt Q02127); test: Inhibition of human recombinant N-terminal GST-tagged DHODH (31 to 395 residues) expressed in Escherichia coli BL21(DE3) using DHO as substrate preincubated for 5 mins followed by substrate addition and measured for 5 mins by DCPI dye-based assay
Sequence of Dihydroorotate dehydrogenase (quinone), mitochondrial (Q02127 whole entry, the tested form may be a part): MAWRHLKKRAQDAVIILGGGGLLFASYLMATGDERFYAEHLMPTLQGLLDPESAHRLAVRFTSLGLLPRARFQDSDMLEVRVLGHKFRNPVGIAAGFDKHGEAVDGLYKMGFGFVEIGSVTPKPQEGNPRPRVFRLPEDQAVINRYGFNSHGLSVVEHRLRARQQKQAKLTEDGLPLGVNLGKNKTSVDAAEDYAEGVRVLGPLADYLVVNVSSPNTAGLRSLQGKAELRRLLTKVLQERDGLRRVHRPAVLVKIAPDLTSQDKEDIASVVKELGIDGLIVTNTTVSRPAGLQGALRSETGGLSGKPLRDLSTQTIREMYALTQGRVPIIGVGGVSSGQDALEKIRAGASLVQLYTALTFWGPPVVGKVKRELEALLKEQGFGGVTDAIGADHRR
Procedure, shortened: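 GST-fused enzyme from E. coli, glutathione-affinity purified. Pre-incubated 5 min at 37°C in Tris buffer pH 8.0 with 100 μM coenzyme Q10, 50 μM DCIP and compounds (0.1% DMSO final). Started with 500 μM DHO; DCIP reduction followed at 650 nm over the first 5 min. IC50 is mean ± SE of three experiments.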

[4] = Selectivity ratio of IC50 for human recombinant DHODH to IC50 for Plasmodium falciparum recombinant DHODH
Plasmodium falciparum = test: Anti-plasmodial activity against synchronized ring stage Plasmodium falciparum 3D7 infected in human erythrocytes assessed as reduction in parasitemia after 48 hrs by Sybr Green I dye-based flow cytometric analysis; format: functional, organism-based; details: 3D7, 48 h
Procedure, shortened: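 Parasites kept in O+ human erythrocytes in RPMI 1640 with HEPES pH 7.3, glutamine, glucose, gentamicin, 0.5mM hypoxanthine and 10% human serum, 4% hematocrit, 37°C in 1% O2/5% CO2. Sorbitol-synchronized rings; 1:2 serial dilutions from 300µM at 2% hematocrit, 1-2% parasitemia, 48h. SybrGreen I flow cytometry; triplicate points fitted to log[I] vs response for EC50.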

[5] = Cytotoxicity against African green monkey COS7 cells after 48 hrs by MTT assay; format: cell-based; details: chlorocebus aethiops, COS-7 cells
Procedure, shortened: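 COS-7 cells in DMEM with 10% heat-inactivated FBS and gentamicin, 37°C, 5% CO2. Seeded at 10⁴ cells/well and left 16 h to adhere. Compounds added at several concentrations for 48 h. MTT added for 4 h, formazan dissolved in acidified Triton/isopropanol, OD read at 570 nm. CC50 from viability relative to control, given with 95% confidence interval of the fit.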

SMILES | IC50 [1] [µM] | pKa [2] | IC50 [3] [µM] | Ratio IC50 [4] | EC50 (Plasmodium falciparum) [µM] | CC50 at 48 h [5] [µM]
Cn1cc(C(=O)NCC(c2ccccc2)c2ccccc2)c(O)n1 | > 250 | 6.42 |  |  |  | 
Cn1nc(O)c(C(=O)O)c1CSc1ccccc1 | 25 |  | > 250 | > 10 |  | 
Cc1c(C(=O)NCC(c2ccccc2)c2ccccc2)c(O)nn1C | > 250 | 6.54 |  |  |  | 
Cn1nc(O)c(C(=O)O)c1COc1ccc(C(F)(F)F)cc1 | 5.3 |  | ≥ 200 |  | 26.7 | 152
Cn1nc(OCc2ccccc2)c(C(=O)O)c1COc1ccccc1 | > 250 |  |  |  |  | 
O=C(NCC(c1ccccc1)c1ccccc1)c1nsnc1O | 12 | 3.72 | > 200 |  | 35.9 | 190
O=C(NCc1ccccc1)c1nsnc1O | 35 | 3.69 | > 200 | > 6 |  | 
O=C(NCC(c1ccccc1)c1ccccc1)c1nonc1O | 75 | 3.33 | > 200 | > 3 |  | 
Cn1nc(O)c(C(=O)O)c1COc1cccc(C(F)(F)F)c1 | 2.8 |  | ≥ 200 |  | 40.7 | 167

Further lines, with some results ahead:

IC50 [1] [µM] | pKa [2] | IC50 [3] [µM] | Ratio IC50 [4] | EC50 (Plasmodium falciparum) [µM] | SMILES | CC50 at 48 h [5] [µM]
> 250 |  |  |  |  | CCOC(=O)c1c(O)nn(C)c1COc1ccccc1 | 
> 250 |  |  |  |  | Cn1nc(OCC2CC2)c(C(=O)O)c1COc1ccccc1 | 
23 |  | > 250 | > 10 |  | CN(Cc1c(C(=O)O)c(O)nn1C)c1ccccc1 | 
19 |  | > 250 | > 13 |  | Cn1nc(O)c(C(=O)O)c1COc1ccccc1 | 
> 250 |  |  |  |  | CCOc1nn(C)c(COc2ccccc2)c1C(=O)O | 
> 250 |  |  |  |  | Cn1nc(O)c(C(N)=O)c1COc1ccccc1 | 
16 |  | > 250 | > 16 |  | Cn1nc(O)c(C(=O)O)c1CNc1ccccc1 | 
